Test system: MS2 coat protein
Assay: apparent Kd, MS2 coat protein; higher = weaker binding; RNA-MaP array
Outline: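 Designs measured on fewer than 10 clusters were excluded from the data. The rest were RNAs transcribed from sequenced DNA templates on an Illumina sequencing chip and incubated at room temperature, with or without input ligand, with fluorescently labeled MS2 coat protein at 1.5 nM to 3 μM for 0.8–1.5 h at the lowest to 10–20 min at the highest concentrations. Apparent Kd is the median of the per-cluster binding-curve fits.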

[1] = designed as: OFF switch for flavin mononucleotide, no ligand
[2] = ligand present: flavin mononucleotide, designed as: OFF switch for flavin mononucleotide
[3] = designed as: ON switch for theophylline, no ligand
[4] = ligand present: theophylline, designed as: ON switch for theophylline
[5] = designed as: ON switch for flavin mononucleotide, no ligand
[6] = ligand present: flavin mononucleotide, designed as: ON switch for flavin mononucleotide
[7] = designed as: OFF switch for tryptophan, no ligand
[8] = ligand present: tryptophan, designed as: OFF switch for tryptophan

Sequence | apparent Kd [1] [nM] | apparent Kd [2] [nM] | apparent Kd [5] [nM] | apparent Kd [6] [nM] | also measured
UGAGAUAACGCAGGAUAUCAUGCGGCAGUGUAGUGAGAAGGGCGAAUGCAAGGGUCAGACAUGAGGAUCACCCAUGUUCAUAGC | 17.2 | 12.5 | – | – | –
GUUACAUGAGGAUCACCCAUGUGGGCUGUAUGUAGCGCACCUGAGGAUAUGGCCCGGAGGUAGGACCAGAAGGCAGCGAAGAGC | 65.4 | 55.3 | – | – | –
UAGGUGCUAGGAGGAUAUUGUGAAUUUAAUUUUCAAGAAGGCCUGAACAGACUGCACAUGAGGAUCACCCAUGUAUCCAACGUC | 17.2 | 11.7 | – | – | –
GAAGAGAGGAUACCGUUUGUAUACAACGAUACCAGUGGUAUGUAUCACCCUUGGCAGCGUGAGACAUGAGGAUCACCCAUGUGGC | – | – | – | – | apparent Kd (designed as: OFF switch for theophylline, no ligand): 21.2 nM; apparent Kd (ligand present: theophylline, designed as: OFF switch for theophylline): 21.6 nM
GAAUCUACAAACGAUACCAGAUCCGGCUGCCACAUGAGGAUCACCCAUGUCUAGCGACUCAUCCCUUGGCAGCGUGUGCAUCCCG | – | – | – | – | apparent Kd [3]: 508 nM; apparent Kd [4]: 781 nM
GACAGCGAAGGAUAUACAUGAGGAUCACCCAUGUCUCACUAACGUAGCCGCGGGUAAUGUAGAAGGUCGCGAUG | 191 | 65.4 | – | – | –
ACCCGACAUGAGGAUCACCCAUGUGGUUUCGGUCGAGGAUAUUCAAUCUGAAUUAUGUAGGAAGAAGGCGAUACCC | – | – | 173 | 78 | –
GAGGCACGGUCGGCCGCCACUACAGCAGUGGUCCGCCAAGCGAGGUACAUGAGGAUCACCCAUGUUAGGACCGGGACCUGUUUUU | – | – | – | – | apparent Kd [7]: 24.6 nM; apparent Kd [8]: 73.7 nM
CUUCGGCCCAGGGAGAUGACCACAUGAGGAUCACCCAUGUACAGAAGGAGUAUCGGUAGGCCAUACUAGGAUAUGUGAAUAGAC | – | – | 25.8 | 31.4 | –
CAAAGUUUUAAGAAGGGAUCGAUUAGAUUCACAUGAGGAUCACCCAUGUAGCCGGGACGGAGAGAUCAGGAUAUUAAAGAUGUC | 55.8 | 31.9 | – | – | –
AAUAAACAGUAGAAGGCUGAUACCUACAAAAGUCGAAGACAUGAGGAUCACCCAUGUCAGUCAUCAGAGGAUAUACGUGAAUCG | – | – | 12.3 | 7.49 | –
UGCUAAAGUGAGAAGGGUGGACCACUCAUCGAGUAUGACACAUGAGGAUCACCCAUGUACGCUCCACAGGAUAUCAAAUUGAGG | – | – | 156 | 28.8 | –
GAAUGGAAAGGAUAUCGCUGUUCUGACAUGAGGAUCACCCAUGUACGUGUUAGCUUGUUUCGAGAAGGUUCCACUC | 15.6 | 21.8 | – | – | –
AUGAAGCUAAGAGAUACCAGUGACCACAGAUACAUGAGGAUCACCCAUGUCUCAAAUUGUCACCCUUGGCAGCUCACUAUCGAAG | – | – | – | – | apparent Kd [3]: 10.2 nM; apparent Kd [4]: 9.26 nM
UUGAACAUGAGGAUCACCCAUGUGGAUGAUACCAGCUAAAACAUAAGCCCUUGGCAGCAUUAAAAUGAAAUAUCGAAAAGGAAAG | – | – | – | – | apparent Kd [3]: 143 nM; apparent Kd [4]: 54.9 nM
GCAUUCGGAUUAGGAUAUCUACAUCAUUCGUUUGGGAUAGAGCUACAUGAGGAUCACCCAUGUGUAGAGAAGGAAUAUGAACAC | – | – | 79 | 83.9 | –
CGCAGGGCCCAGAAGGGCAUAAUGUUAGACUACAUGAGGAUCACCCAUGUGCCACGAGAGGUUGUGCAGGAUAUGGAUCUAUUG | – | – | 56.7 | 23.9 | –
ACUAAACCACAGAAGGAACUGAGUGCGCAAAAGUAAGGAUAUGUAAACAAUAACAUGAGGAUCACCCAUGUGACAGUAAGUUUA | – | – | 8.31 | 7.2 | –
AUCUUAGGUGAGAAGGUGGACACAUGAGGAUCACCCAUGUUGAUGGUCUUGUAGCGUUUGCAAGCCAAGGAUAUCAUCUACGGC | – | – | 27.4 | 19.8 | –
UUCACGGGCACGGCCGCCACUAACCAACAUGAGGAUCACCCAUGUGUAUUGGACGACCUCUUUGCUAGGACCGGGUGUAUGGUUC | – | – | – | – | apparent Kd [7]: 24.8 nM; apparent Kd [8]: 30.5 nM
CGCGACUUCAGAGGAUAUGUGCGUGUCACAUGAGGAUCACCCAUGUAAGGUUACCUACGACCGGGACAGAAGGCUGACCCAAAA | – | – | 61 | 19.6 | –
GCAAAAGCGCUCUAGAGACAUGAGGAUCACCCAUGUGUGGGUAGAAGGUCCUACGUACCAUUAAGGAAGGAUAUACACAUAUAU | – | – | 1090 | 540 | –
ACAUGAGGAUCACCCAUGUUGUCAUAGCAACUUUACAGGAGGAGAAGGCGAGGUUGGGCUGCCCUCGAGGAUAUCCGUAGAAAA | – | – | 10.4 | 6.45 | –
GCCAUGUAAGGAUAUCUUAACUUGCAUCACGCGCGGAAUGGAGAGAAGGUACAUGAGGAUCACCCAUGUGAAAA | 19.8 | 28 | – | – | –
UACGGUCAUAGAGGAUAUAGAUCGCGCAACGGUUUCGUGGCCCACAUGAGGAUCACCCAUGUUAUCUAGAAGGCUAUGAGUCGC | 6.82 | 6.8 | – | – | –
GAUUUACAUGAGGAUCACCCAUGUGAGGAUAUGCCGUACAUCGCGCUCUGAGCUAGUUGCAGAAGGCACAUGAU | 18.9 | 18.3 | – | – | –

Source: the EternaBench riboswitch data
